# Published values collected from several papers.
# Lines come from different studies, so protocols differ.
SMILES,organism,test,system,setting,endpoint,result
CN[C@H](CC(C)C)C(=O)N[C@H]1C(=O)N[C@@H](CC(N)=O)C(=O)N[C@H]2C(=O)N[C@H]3C(=O)N[C@H](C(=O)N[C@H](C(=O)O)c4cc(O)cc(O)c4-c4cc3ccc4O)[C@H](O)c3ccc(c(Cl)c3)Oc3cc2cc(c3O[C@@H]2O[C@H](CO)[C@@H](O)[C@H](O)[C@H]2O[C@H]2C[C@](C)(N)[C@H](O)[C@H](C)O2)Oc2ccc(cc2Cl)[C@H]1O,Micrococcus luteus,"microbial growth, broth dilution",DSM1790,,MIC,0.17 µM
O=C1C(=O)c2cccnc2-c2ncccc21,Angiostrongylus cantonensis,parasite motility,,"24 h, larva",EC50,25.6 µM
CC1(C)S[C@@H]2[C@H](NC(=O)[C@H](N)c3ccccc3)C(=O)N2[C@H]1C(=O)O,Micrococcus luteus,"microbial growth, broth dilution",ATCC4698,43 h,MIC,0.5 µg/mL
CNC(C)C1CCC(N)C(OC2C(N)CC(N)C(OC3OCC(C)(O)C(NC)C3O)C2O)O1 (stereo not drawn),Escherichia coli,"microbial killing, broth dilution",ATCC25922,24 h,MBC,4000 µM
OC(Cn1cncn1)(Cn1cncn1)c1ccc(F)cc1F,Alternaria solani,"microbial growth, broth dilution",,,MIC,16 µg/mL
CCCS(=O)(=O)Oc1ccc(C=NNC(=O)CSc2nc3ccc(Cl)cc3c(=O)n2-c2ccccc2)cc1,Staphylococcus aureus,"microbial growth, well diffusion",MRSA,20 µg/mL,inhibition zone,2 mm
CC(=O)c1sc(N/N=C/c2c(-c3ccccc3)nc3ncccn23)nc1C,Escherichia coli,"microbial growth, well diffusion",ATCC25922,100 µg/mL,inhibition zone,14 mm
CN[C@H](CC(C)C)C(=O)N[C@H]1C(=O)N[C@@H](CC(N)=O)C(=O)N[C@H]2C(=O)N[C@H]3C(=O)N[C@H](C(=O)N[C@H](C(=O)O)c4cc(O)cc(O)c4-c4cc3ccc4O)[C@H](O)c3ccc(c(Cl)c3)Oc3cc2cc(c3O[C@@H]2O[C@H](CO)[C@@H](O)[C@H](O)[C@H]2O[C@H]2C[C@](C)(N)[C@H](O)[C@H](C)O2)Oc2ccc(cc2Cl)[C@H]1O,Micrococcus luteus,"microbial growth, broth dilution",ATCC4698,,MIC,0.34 µM
CCCSc1ccc2nc(NC(=O)OC)[nH]c2c1,Angiostrongylus cantonensis,parasite motility,,"24 h, larva",EC50,10.7 µM
O=c1cc(Nc2ccccc2)c2ccccc2o1,Escherichia coli,"microbial growth, broth dilution",,,MIC90,9 µg/mL
CCS(=O)(=O)Oc1cc(C=NNC(=O)CSc2nc3c(C)cccc3c(=O)n2-c2ccccc2)ccc1OC,Staphylococcus aureus,"microbial growth, well diffusion",MRSA,20 µg/mL,inhibition zone,3 mm
CCOC(=O)/C=C1/SC(N/N=C/c2c(-c3ccc(F)cc3)nc3ncccn23)=NC1=O,Escherichia coli,"microbial growth, well diffusion",ATCC25922,100 µg/mL,inhibition zone,10 mm
